The values that follow come from ChEMBL document CHEMBL4725264, “Synthesis and biological evaluation of a novel photo-activated histone deacetylase inhibitor” (Bioorg Med Chem Lett, 2020).

One series deals with HUVEC. Put plainly: Cytotoxicity against HUVEC at 1.0 mmol/L after 24 hrs by trypan blue staining based assay. Conditions: human, 1000 µM. In kind it is cell-based. In a few lines:
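HUVECs (pooled donor) grown in Medium-199 with 20% FCS, endothelial cell growth factor and heparin, 37 °C, 5% CO2. Agents dissolved in 100% DMSO and added at final 1.0 mmol/L for 24 h. Viability scored by 0.4% trypan blue exclusion right after culture, relative to viable count at start. Untreated cells as control. At least 3 repeats, averaged.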

In series [1] the target is T1, Histone deacetylase (Homo sapiens) (UniProt Q13547+O15379+Q9UBN7+Q92769+Q9UQL6+Q8WUI4+Q9BY41+Q96DB2+P56524+Q9UKV0+Q969S8). In words: Inhibition of HDAC in human HL-60 cells assessed as increase in H3 histone acetylation at 10 uM after 24 hrs by Western blot anlaysis. The class given is cell-based. The procedure, abridged: (§1)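 Caged compound coated on angioplasty balloon at 3.0ug/mm2. Balloon either exposed to 365 nm UV (65mW, 4 min) or left unexposed, then compound eluted. HL60 cells (RPMI-1640, 10% heat-inactivated FCS, 37 °C, 5% CO2) treated with eluate at 10.0 µM for 24 h, then PBS-washed. Histones acid-extracted (H2SO4, acetone precipitation), quantified by Bradford. 25 µg per lane run on 15% SDS-PAGE and transferred to PVDF. Blocked in 5% milk, probed overnight at 4 °C with anti-acetyl histone H3, detected with HRP anti-rabbit IgG (1:1000). Untreated cells as control.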

Series [2] has as its target T1, Histone deacetylase (Homo sapiens). Put plainly: Inhibition of HDAC in human HL-60 cells assessed as increase in H3 histone acetylation at 10 uM under UV irradiation after 24 hrs by Western blot anlaysis. In kind it is cell-based. In a few lines: as §1
Series [3] in a line: Drug metabolism assessed as photolysis by measuring parent compound at 4.26 mM using MeCN and Water (1:3) as solvent system measured upon irradiation with 8-Watt UV365nm light after 30 mins by HPLC analysis. The class given is physicochemical. Conditions: MeCN and water (1:3) solvent system, read-out: Drug metabolism. The procedure, abridged: (§2)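 Caged compound prepared as 4.26 mM solution in MeCN/water (1:3). Irradiated with 8-Watt 365 nm UV lamp. Aliquots taken at 30, 45, 60, 75 and 90 min and analysed by HPLC for remaining caged parent and released hydroxamic acid (identified by m/z). Carboxamide side product tracked by its separate peak.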

Series [4] can be described thus: Drug metabolism assessed as photolysis by measuring parent compound at 4.26 mM using MeCN and Water (1:3) as solvent system measured upon irradiation with 8-Watt UV365nm light after 45 mins by HPLC analysis. Conditions: MeCN and water (1:3) solvent system, read-out: Drug metabolism. The class given is physicochemical. The procedure, abridged:
as §2

Series [5] can be described thus: Drug metabolism assessed as photolysis by measuring parent compound at 4.26 mM using MeCN and Water (1:3) as solvent system measured upon irradiation with 8-Watt UV365nm light after 60 mins by HPLC analysis. Conditions: MeCN and water (1:3) solvent system, read-out: Drug metabolism. In kind it is physicochemical. The procedure, abridged:
as §2

Series [6] in a line: Drug metabolism assessed as photolysis by measuring parent compound at 4.26 mM using MeCN and Water (1:3) as solvent system measured upon irradiation with 8-Watt UV365nm light after 75 mins by HPLC analysis. The class given is physicochemical. Conditions: MeCN and water (1:3) solvent system, read-out: Drug metabolism. The procedure, abridged:
as §2

Series [7] can be described thus: Drug metabolism assessed as photolysis by measuring parent compound at 4.26 mM using MeCN and Water (1:3) as solvent system measured upon irradiation with 8-Watt UV365nm light after 90 mins by HPLC analysis. Conditions: MeCN and water (1:3) solvent system, read-out: Drug metabolism. The class given is physicochemical. In a few lines:
as §2

A short description of series [8]: Drug metabolism assessed as photolysis by measuring parent compound at 85 uM using DMSO, EtOH and water (4:4:92) as solvent system measured upon irradiation with 100mW UV365nm light after 2 mins by HPLC analysis. In kind it is physicochemical.
Series [9] can be described thus: Drug metabolism assessed as photolysis by measuring parent compound at 85 uM using DMSO, EtOH and water (4:4:92) as solvent system measured upon irradiation with 100mW UV365nm light after 4 mins by HPLC analysis. In kind it is physicochemical. Conditions: EtOH and water (4:4:92) solvent system, read-out: Drug metabolism.
Series [10] can be described thus: Drug metabolism assessed as photolysis by measuring parent compound at 85 uM using DMSO, EtOH and water (4:4:92) as solvent system measured upon irradiation with 100mW UV365nm light after 6 mins by HPLC analysis. In kind it is physicochemical. Conditions: EtOH and water (4:4:92) solvent system, read-out: Drug metabolism.

The source made the active and inactive calls. The rule behind the calls is not given here.

With `CC(=O)O[C@H]1C(=O)[C@@]2(C)[C@H]([C@H](OC(=O)c3ccccc3)[C@]3(O)C[C@H](OC(=O)[C@H](O)[C@@H](NC(=O)c4ccccc4)c4ccccc4)C(C)=C1C3(C)C)[C@]1(OC(C)=O)CO[C@@H]1C[C@@H]2O` [PACLITAXEL], the Activity entry in the series with HUVEC is on record as “Toxic”.
Turning to `CS(=O)(=O)Nc1cccc(-c2ccc(C(=O)NO)cc2)c1`, the inhibition entry in [1] is “Active”. Moreover, the Activity entry in the series with HUVEC was “Toxic”.
Turning to `COc1cc(C(C)ONC(=O)c2ccc(-c3cccc(NS(C)(=O)=O)c3)cc2)c([N+](=O)[O-])cc1OCCCC(=O)O` (centres undefined), in [1], the inhibition result was “inactive”. Further, the inhibition result in series [2] was “Active”. For the same molecule, in the series with HUVEC, the Activity result is recorded as “Non-Toxic”. The remaining at 0.5 h, 4260 µM in series [3] amounted to 53.3%. Further, the remaining at 0.75 h, 4260 µM in [4] was determined as 18%. The remaining at 1 h, 4260 µM in series [5] is 8.4%. In series [6], the remaining at 1.25 h, 4260 µM is 2.4%. Besides, the remaining at 1.5 h, 4260 µM in [7] was found to be 0.7%. For the same molecule, the Drug metabolism in [8] amounted to 28.9%. For the same molecule, the remaining at 4 min, 85 µM in series [9] worked out at 11.1%. Besides, in [10], the remaining at 0.1 h, 85 µM is 8.2%.
